proCasp7 act: procaspase-7 activators, primary screen, counter-screen for procaspase-3 activator project, biochemical, absorbance, HTS, human; AID 463210, 2010; recombinant procaspase-7, Ac-DEVD-pNA absorbance 405 nm; D23A/D198A/D206A triple mutant, cannot self-cleave; scale: DMSO 0, 5 µM enzyme 100; activation, % at 8.5 µM; 0.093% of 330,000 active;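 active = percent activation above the screen-wide mean plus 3 SD, cut at about 25% in these data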
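Assay system: Uncleavable procaspase-7 mutant enzyme / Input: 2 µM procaspase-7 mutant as dispensed / Dosing: single nominal 8.5 µM compound dose, 0.8% DMSO final / Timing: 1 h enzyme–compound preincubation and 2 h substrate reaction, both 25 °C / Detection: p-Nitroaniline absorbance at 405 nm, read at 0 and 120 min / Replication: singlicate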
procasp3 activ: activators of human procaspase-3 D3A mutant, primary screen, biochemical, absorbance, PC-3 D3A mutant, single concentration | recombinant procaspase-3 D3A, Ac-DEVD-pNA absorbance 405 nm | 0.11% of 330,000 active | Caspase-3 (Homo sapiens), P42574 | activation, % at 8.5 µM;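 active = activation above the mean of all tested compounds plus 3 SD, cut at about 21% in these data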;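 also: 0% = DMSO alone and 100% = DMSO wells spiked with extra 5 µM PC-3 D3A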
Target sequence (P42574 whole entry D9A/D28A/D175A): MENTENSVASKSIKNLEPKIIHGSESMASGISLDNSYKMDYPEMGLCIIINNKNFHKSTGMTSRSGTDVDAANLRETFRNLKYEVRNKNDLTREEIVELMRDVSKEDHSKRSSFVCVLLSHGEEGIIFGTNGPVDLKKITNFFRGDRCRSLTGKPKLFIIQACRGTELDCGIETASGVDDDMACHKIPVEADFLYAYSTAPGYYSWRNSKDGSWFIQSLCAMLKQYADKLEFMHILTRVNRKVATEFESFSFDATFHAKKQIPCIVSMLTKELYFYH
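Assay system – Procaspase-3 D3A mutant · Benchmarks – DMSO low control, extra-enzyme high control · Technique – 405 nm absorbance of p-nitroaniline, reads at 0 and 120 min · Doses – 8.5 µM nominal · Measure – % activation between DMSO and enzyme-spiked controls · Also added – Ac-DEVD-pNA chromogenic peptide substrate · Schedule – 1 h compound preincubation, 2 h substrate hydrolysis at 25 °C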
bovine MsrA act: bovine MsrA enzyme activators, primary screen, biochemical, absorbance, HTS; Methionine sulfoxide reductase A (Bos taurus); purified bovine MsrA, absorbance read-out; activation, % at 10.6 µM; 0.3% of 360,000 active; AID 602163, 2012; in the data active = activation above about 7.5%;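 also: 0% = vehicle and 100% = reference activator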
Tb MetRS inh: T. brucei MetRS inhibitors, primary screen, biochemical, luminescence; methionyl-tRNA synthetase (Trypanosoma brucei brucei); purified T. brucei MetRS, ATP depletion, Kinase-Glo luminescence; inhibition, % at 11.9 µM; 0.4% of 360,000 active; AID 624268, 2012;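 active = inhibition above a per-plate cutoff of the control wells' mean inhibition plus 3 SD, cut at about 5.5% in these data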;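 also: 0% = DMSO wells median and 100% = median of wells with control inhibitor compound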
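Dosing: 11.9 µM single point; system: parasite MetRS enzyme; technique: luminescence of leftover ATP; times: 15 min enzyme-compound preincubation, 2 h reaction, 10 min detection, 25 °C; replicates: each compound tested once; read-out basis: percent inhibition relative to median high and low control wells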
MsrA inhibitor: bovine MsrA enzyme inhibitors, primary screen, biochemical, absorbance, HTS | Methionine sulfoxide reductase A (Bos taurus) | purified bovine MsrA, absorbance read-out | inhibition, % at 15.5 µM | 0.75% of 360,000 active | AID 651718, 2012; in the data active = inhibition above about 4.5%;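 also: 0% = vehicle wells with enzyme and 100% = reference inhibitor wells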
TbMetRS confirm: T. brucei MetRS inhibitors, confirmation, biochemical, luminescence | AID 624412, 2012 | inhibition, % at 11.9 µM | 93% of 1,400 active | T. brucei MetRS enzyme, luminescence (ATP depletion) | shares compounds with Tb MetRS inh; in the data active = inhibition above about 7%
Jurkat cytotox: Jurkat T cell cytotoxicity, cytotoxicity control for T. brucei MetRS inhibitor project, luminescence, high throughput. shares compounds with Tb MetRS inh. Jurkat cells viability, ATP luminescence. inhibition, % at 8.3 µM. 12% of 1,400 active. AID 624413, 2012; in the data active = inhibition above about 15%;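 also: 0% = vehicle and 100% = reference inhibitor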
TbMetRS FP orth: T. brucei MetRS inhibitors, orthogonal assay for T. brucei MetRS inhibitor project, biochemical, fluorescence polarization. 44% of 1,400 active. shares compounds with Tb MetRS inh. inhibition, % at 11.9 µM. purified T. brucei MetRS; in the data active = inhibition above about 17%;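 also: 0% = vehicle wells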
* = called active by the depositor; . = no result shown. A selection: hits, their analogues and other compounds. The true share with any hit is near 1.5%.

SMILES	proCasp7 act	procasp3 activ	bovine MsrA act	Tb MetRS inh	MsrA inhibitor	TbMetRS confirm	Jurkat cytotox	TbMetRS FP orth
CCOC(=O)c1c(N)n(CCOC(=O)c2cccs2)c2nc3ccccc3nc12	-13.5	-3.9	-7.7	7.3*	2.3	5.7*	5.9	2.0
N#Cc1ccc(S(=O)(=O)N2CCCc3nc(-c4ccc(Br)cc4)ccc32)cc1	.	.	.	.	-0.2	.	.	.
COc1ccccc1-c1cccc2[nH]c3c(c12)CCN1C(=O)[C@H]2[C@H](C)ON(C)[C@H]2C[C@@H]31	.	.	.	.	-0.4	.	.	.
Cc1ccc(C2c3c(n[nH]c3C(C)C)C(=O)N2c2ccccc2)cc1 (centres undefined)	.	.	.	.	-0.2	.	.	.
Brc1ccc(CN2CCN(Cc3c[nH]c4ccccc34)CC2)cc1	3.7	1.3	-1.7	11.0*	-0.6	41.9*	13.3	17.5*
OC(c1ccc(Cl)c(F)c1)c1ncc(-c2ccc(Cl)cc2)[nH]1 (centres undefined)	.	.	0.4	5.8*	-1.3	41.4*	7.8	16.6
Cc1ccccc1-c1ccc2c(c1)[C@@H]1C[C@H]3[C@@H](CN1CC2)[C@H](C)OC(c1ccccc1)N3C (some centres undefined)	.	.	.	.	-0.6	.	.	.
COc1cc(C2C(C#N)=C(N)Oc3cc(N(C)C)ccc32)cc2c1OCO2 (centres undefined)	-19.5	-16.2	-5.1	18.8*	0.7	2.0	81.9*	7.5
Cc1cccc(NS(=O)(=O)c2ccc3nc(-c4ccccc4)[nH]c3c2)c1C	6.4	-0.3	-8.5	27.5*	1.1	40.0*	3.1	30.5*
CN(CC(=O)Nc1cccc(F)c1)C(=O)c1ccc(-n2cncn2)c([N+](=O)[O-])c1	3.2	2.3	-2.2	51.2*	-0.1	83.5*	0.2	50.7*
Cc1ccc(NC(=O)CN(C)C(=O)CCSc2ccc(F)cc2)cc1	4.2	4.2	-5.1	42.8*	-0.8	80.4*	3.2	60.1*
O=C(O)COc1ccc(/C=N/NC(=O)c2cccc3ccccc23)cc1	9.6	6.9	-1.7	-0.2	2.4	.	.	.
COc1cccc(NC(=O)CSc2nc3ncc(Br)cc3[nH]2)c1	13.3	2.7	-4.8	69.6*	-1.3	84.7*	6.4	60.4*
O=C(N[C@H](Cc1ccccc1)C(=O)NCC1CCCO1)[C@H]1O[C@@H](n2ccc(=O)[nH]c2=O)[C@H](O)[C@@H]1O (some centres undefined)	.	.	.	.	0.2	.	.	.
Cc1cccc(C)c1-n1nnnc1-c1nc2cc3ccccc3cc2[nH]c1=O	.	.	-1.1	54.3*	0.7	55.8*	70.4*	19.4*
O=C(CNC(=O)c1cccc(Br)c1)N/N=C/c1ccc[nH]1	0.2	-4.6	-4.1	20.1*	2.0	53.4*	14.6	24.4*
COC(=O)C1=C(C)N(Cc2cccc(C(F)(F)F)c2)C(=NCc2cc(OC)c(OC)c(OC)c2)NC1c1cccc(Cl)c1 (centres undefined)	.	.	.	.	-0.2	.	.	.
C[C@H](O)[C@@H]1C(=O)N2CCc3c([nH]c4ccccc34)[C@@H]2C[C@@H]1N(C)C(=O)Nc1ccc(Br)cc1	.	.	.	.	1.2	.	.	.
COCCn1c(-c2ccc(OC)cc2)nc2ccccc21	10.3	-2.8	-1.5	1.4	-0.4	.	.	.
CCN1CCN(CC(O)COc2ccc(Cl)cc2)CC1 (centres undefined)	-6.0	-1.1	-3.6	-0.9	-0.1	.	.	.
Cc1ccc(C2=NS(=O)(=O)N(C)C(C(=O)NCc3ccc(F)cc3)=C2)cc1	0.8	11.6	-4.7	9.8*	1.9	17.1*	-3.0	11.7
